According to PubChem BioAssay:
Results filed as inconclusive are left out. The source made the active and inactive calls.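 How the source made its calls, unless noted: active means viability increase at or above a cutoff of the median across tested compounds plus 3 SD (cut at about 8.5% in these data, passing the limit was not always enough); inconclusive means some gains above the cutoff, reason not given; inactive means the rest.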

How the values were obtained:
[1] = OD615 S. cerevisiae growth inhibition, permissive medium, pilot counter-assay, permissive growth control for S. cerevisiae lifespan shortening project (AID 705;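 active means growth inhibition above 25% in both replicates, a cutoff set 3 SD above the mean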); settings: OD615, 24 h, at 10 µM, hits give high values
How it was run: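 assay system = Saccharomyces cerevisiae strain carrying genetically modified DeaD replicative-lifespan system | technique = absorbance (optical density) at 615 nm | buffer or medium = permissive raffinose/galactose medium | timing = cells pre-grown 4 h, then 24 h compound exposure, 30 °C humidified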

[2] = Restrictive medium S. cerevisiae growth inhibition, OD615, pilot screen of yeast lifespan reduction project, restrictive growth control (AID 706;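 active means growth inhibition above a set limit, 3 SD over mean compound inhibition, in both replicates, cut at about 43% in these data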;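 further: modified DeaD lifespan yeast strain shifted to restrictive glucose medium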); settings: OD615, 48 h, at 10 µM, hits give high values
How it was run: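 System: modified S. cerevisiae. Buffer or medium: CSMM-D glucose medium. Incubation: 4 h pre-growth plus 48 h compound exposure, 30 °C. Detection: absorbance (optical density) measured at 615 nm.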

[3] = viability gain of MRP-1-high H69AR cells under doxorubicin, pilot screen, MRP-1 activator project, CellTiter-Glo, duplicate (AID 807); settings: H69AR viability with doxorubicin, CellTiter-Glo luminescence; at 10 µM; hits give high values;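 further: compound pretreatment 18-22 h then 72 h combined with doxorubicin; 0% = doxorubicin alone and 100% = vehicle without doxorubicin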
[4] = growth suppression of beta-catenin knockout HCT116, pilot screen, human colon tumor cells (AID 823;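 active means cell viability at or below a set limit in both duplicate runs, the limit being the all-compound median minus 4 SD, cut at about 23% in these data, passing the limit was not always enough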;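 further: 0% = wells killed by 20 µM Hyamine and 100% = untreated DMSO cell wells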); settings: CellTiter-Glo, 60 h, at 10 µM, hits give low values
[5] = growth suppression of PTEN-deleted HCT116, pilot screen, cell-based, HCT116 clonal line, CellTiter-Glo (AID 824;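 active means viability at or below 27.92% in each of two runs, the all-compound median minus 4 SD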;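 further: 0% = 20 µM Hyamine control and 100% = vehicle cell control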); settings: 60 h, at 10 µM, hits give low values
[6] = inhibitors of the yeast RAM network, pilot screen, dse1pr::URA3 reporter, 5-FOA selection (AID 869;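 active means inhibition over a set limit, the all-compound mean plus 3 SD, in both replicate runs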;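 further: 0% = DMSO wells with no growth and 100% = 10 µM 1-NA-PP1 with full growth; RAM network block rescues cells from 5-FOA so hits raise OD615 growth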); settings: S. cerevisiae dse1pr::URA3 5-FOA growth, OD615, 2 d; at 10 µM; hits give high values; strain carries analog-sensitive mutant Cbk1 kinase
[7] = RAM signaling pathway blockade in yeast – S. cerevisiae, Pdr1DBD-CYC8 efflux-inhibited sensitized strain, primary screen (AID 1298;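 active means RAM network inhibition above 8.4% in each of two replicates, 3 SD over the compound average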;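 further: 0% = DMSO untreated cells without growth and 100% = 10 µM 1-NA-PP1 full growth; higher means more yeast growth rescued from 5-FOA killing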); settings: S. cerevisiae cbk1-as DSE1-URA3 strain, 5-FOA growth OD615, 2 d; at 50 µM; hits give high values

CC(=O)OC1c2c(ccc3ccc(=O)oc23)OC(C)(C)C1OC(=O)CC(C)C (stereo unspecified)
inactive: growth inhibition [1] -18.4% | growth inhibition [2] -10% | viability increase [3] 1.31% | viability [4] 84.7% | viability [5] 80.8% | inhibition [6] 1.1% | RAM network inhibition [7] 10%

CCOC(=O)CC1C(=O)NCCN1Cc1cccc(OC)c1 (stereo unspecified)
inactive: growth inhibition [1] -12.5% | growth inhibition [2] -6.96% | viability increase [3] 0.71% | viability [4] 100% | viability [5] 108% | inhibition [6] 0.17% | RAM network inhibition [7] 1.79%

COc1ccc(-n2nnc3c(=O)n(CC(=O)N4CCC(C)CC4)cnc32)cc1
inactive: growth inhibition [1] 8.16% | growth inhibition [2] 3.46% | viability increase [3] -0.52% | viability [4] 95.8% | viability [5] 92.3% | inhibition [6] 1.77% | RAM network inhibition [7] 2.64%

Cc1nc(CC(=O)c2c(C)cc(O)cc2O)cs1
inactive: growth inhibition [1] -12.2% | growth inhibition [2] 1.06% | viability increase [3] 2.92% | viability [4] 90.5% | viability [5] 95.9% | inhibition [6] -0.335% | RAM network inhibition [7] 1.48%

CCC1CCCCN1C(=O)CSc1nnc(-c2ccc(Cl)cc2)o1 (stereo unspecified)
inactive: growth inhibition [1] 0.365% | growth inhibition [2] -5.16% | viability increase [3] 0.28% | viability [4] 87% | viability [5] 90.9% | inhibition [6] 1.89% | RAM network inhibition [7] 5.69%

O=C(Nc1ccncc1)c1ccccc1F
inactive: growth inhibition [1] -0.355% | growth inhibition [2] 0.36% | viability increase [3] -3.04% | viability [4] 94.3% | viability [5] 98% | inhibition [6] 1.06% | RAM network inhibition [7] 0.96%

CC(=O)CCc1c(C)[nH]c2ccc(NC(C)=O)cc2c1=O
inactive: growth inhibition [1] 5.26% | growth inhibition [2] 8.18% | viability increase [3] -0.95% | viability [4] 100% | viability [5] 98% | inhibition [6] 0.77% | RAM network inhibition [7] 2.81%

CC1CCN(C(=O)C(Cc2ccccc2)n2cccc2)CC1 (stereo unspecified)
inactive: growth inhibition [1] -6.79% | growth inhibition [2] -8.94% | viability increase [3] -3.15% | viability [4] 87.9% | viability [5] 79% | inhibition [6] 2.27% | RAM network inhibition [7] 5.92%

CC(C)n1c(SCc2ccccc2F)nc2c1c(=O)n(C)c(=O)n2C
inactive: growth inhibition [1] -11.3% | growth inhibition [2] -1.82% | viability increase [3] -1.77% | viability [4] 82.7% | viability [5] 76.5% | inhibition [6] 1.15% | RAM network inhibition [7] 5.87%

Cn1c(NC(=O)C2CCCC2)cc(=O)n(C)c1=O
inactive: growth inhibition [1] 0.48% | growth inhibition [2] -4.17% | viability increase [3] -0.06% | viability [4] 105% | viability [5] 95.4% | inhibition [6] 0.58% | RAM network inhibition [7] -1.4%

C=CCn1c(SCCOC)nc2c1c(=O)[nH]c(=O)n2C
inactive: growth inhibition [1] 2.12% | growth inhibition [2] 0.43% | viability increase [3] -2.47% | viability [4] 99% | viability [5] 95% | inhibition [6] 0.665% | RAM network inhibition [7] -0.26%

Oc1c(C(c2cccs2)N2CCN(c3ccc(F)cc3)CC2)sc2ncnn12 (stereo unspecified)
inactive: growth inhibition [1] 0.78% | growth inhibition [2] -6.24% | viability [4] 105% | viability [5] 90.9% | inhibition [6] 0.495% | RAM network inhibition [7] 8.63%
active: viability increase [3] 13.4%

CCOc1cccc(NC(=O)Cc2cccs2)c1
inactive: growth inhibition [1] -8.74% | growth inhibition [2] -0.895% | viability increase [3] -1.86% | viability [4] 94.1% | viability [5] 84.6% | inhibition [6] 1.06% | RAM network inhibition [7] 4.72%

COc1ccccc1N1CCN(C(=O)CCCn2c(=O)[nH]c3ccsc3c2=O)CC1
inactive: growth inhibition [1] 3.76% | growth inhibition [2] 7.54% | viability increase [3] -2.24% | viability [4] 98.6% | viability [5] 97.2% | inhibition [6] 0.74% | RAM network inhibition [7] -0.42%

Cc1cc(N2C(=O)CC(Cc3ccccc3)C2=O)no1 (stereo unspecified)
inactive: growth inhibition [1] -6.49% | growth inhibition [2] -11.5% | viability increase [3] 1.08% | viability [4] 103% | viability [5] 103% | inhibition [6] 1.55% | RAM network inhibition [7] 2.8%

CCOc1ccc(N(CC(=O)NC2CCCC2)S(=O)(=O)c2c(C)noc2C)cc1
inactive: growth inhibition [1] -12.7% | growth inhibition [2] -2.85% | viability increase [3] -2.27% | viability [4] 97.4% | viability [5] 94.9% | inhibition [6] 3.61% | RAM network inhibition [7] 8.02%

CCOc1cccc(N2C(=O)CC(NCc3ccc(S(N)(=O)=O)cc3)C2=O)c1 (stereo unspecified)
inactive: growth inhibition [1] -14.7% | growth inhibition [2] -1.03% | viability increase [3] -1.3% | viability [4] 101% | viability [5] 94.7% | inhibition [6] 0.44% | RAM network inhibition [7] 2.35%

Cc1cc2nc(SCCN3CCCC3)[nH]c2cc1C
inactive: growth inhibition [1] 7.63% | growth inhibition [2] -8.07% | viability increase [3] -4.4% | viability [4] 83.1% | viability [5] 89.1% | inhibition [6] 3.22% | RAM network inhibition [7] -0.81%

CCOC(=O)N1CCC(Nc2ccc3nnc(-c4ccccc4)n3n2)CC1
inactive: growth inhibition [1] 12.3% | growth inhibition [2] 29.3% | viability increase [3] -6.99% | viability [4] 69.4% | viability [5] 66% | inhibition [6] -0.975% | RAM network inhibition [7] 2.57%

Cc1cc(/C=N/n2cnnc2)c(C)n1-c1ccc(C(=O)O)cc1
inactive: growth inhibition [1] 5.52% | growth inhibition [2] -2.69% | viability increase [3] 1.76% | viability [4] 102% | viability [5] 99% | inhibition [6] 0.98% | RAM network inhibition [7] 2.56%

Cc1cc(OC2CCCCC2)nc(-c2ccccc2O)n1
inactive: growth inhibition [1] -21.5% | growth inhibition [2] -17.2% | viability increase [3] -0.33% | viability [4] 87% | viability [5] 81.5% | inhibition [6] 1.9% | RAM network inhibition [7] 12.3%

CN1CCN(c2cc3c(c4c2[nH]c2ccccc24)C(=O)CC(C)(C)C3)CC1
inactive: growth inhibition [1] -15.3% | growth inhibition [2] 4.61% | viability increase [3] -8.46% | inhibition [6] 0.76% | RAM network inhibition [7] 0.78%
active: viability [4] 1.73% | viability [5] 1.58%

CCNc1nnc(-c2ccccc2OC)s1
inactive: growth inhibition [1] -2.37% | growth inhibition [2] 3.71% | viability increase [3] -0.41% | viability [4] 96% | viability [5] 103% | inhibition [6] -0.485% | RAM network inhibition [7] 5.21%

CCSc1nnc2c(n1)OC1(CCCC1)Nc1ccccc1-2
inactive: growth inhibition [1] -13.8% | growth inhibition [2] -3.69% | viability increase [3] -0.51% | viability [4] 97.3% | viability [5] 93.5% | inhibition [6] 1.45% | RAM network inhibition [7] 5.92%

Cc1cc2cc(CNC(=O)c3ccco3)ccc2n1C
inactive: growth inhibition [1] -7.55% | growth inhibition [2] -15.6% | viability increase [3] -4.26% | viability [4] 106% | viability [5] 94.4% | inhibition [6] 1.89% | RAM network inhibition [7] 6.42%

Cc1nc2nc[nH]c2cc1Br
inactive: growth inhibition [1] 5.74% | growth inhibition [2] 6.22% | viability increase [3] -2.75% | viability [4] 97.8% | viability [5] 100% | inhibition [6] 0.705% | RAM network inhibition [7] -0.41%

CCOC(=O)N1CCN(C(=O)C2CCN(C(=O)c3cc4sccc4n3CC)CC2)CC1
inactive: growth inhibition [1] -16.3% | growth inhibition [2] -18.7% | viability increase [3] -3.05% | viability [4] 91.7% | viability [5] 98.9% | inhibition [6] 0.825% | RAM network inhibition [7] 3.06%

Cc1ccc(-n2nc(C)c3c2OC(N)=C(C#N)C3c2cccs2)cc1 (stereo unspecified)
inactive: growth inhibition [1] -14.8% | growth inhibition [2] -26.3% | viability increase [3] -3.41% | viability [4] 90.5% | viability [5] 88.5% | inhibition [6] 1.91% | RAM network inhibition [7] 0.52%

C=CCn1c(SCC(=O)N2CCN(c3ccc(F)cc3)CC2)nnc1-c1ccco1
inactive: growth inhibition [1] 3.6% | growth inhibition [2] 1.48% | viability increase [3] -2.41% | viability [4] 60.7% | viability [5] 73.1% | inhibition [6] 1.71% | RAM network inhibition [7] 11.3%

O=C(CSc1nc2c(cnn2-c2ccc(F)cc2)c(=O)[nH]1)N1CCCCC1
inactive: growth inhibition [1] -8.1% | growth inhibition [2] 7.12% | viability increase [3] -3.71% | viability [4] 91.7% | viability [5] 84.7% | inhibition [6] 2.99% | RAM network inhibition [7] 1.77%

CCCCNC(=O)CCCn1c(=O)[nH]c2ccc(Br)cc2c1=O
inactive: growth inhibition [1] -13% | growth inhibition [2] -18% | viability increase [3] -0.78% | viability [4] 97.9% | viability [5] 92.7% | inhibition [6] 0.635% | RAM network inhibition [7] 1.08%

Cc1cc(-c2nc3ncccc3o2)ccc1NC(=O)CC(C)C
inactive: growth inhibition [1] -3.98% | growth inhibition [2] -5.53% | viability increase [3] -0.17% | viability [4] 108% | viability [5] 90% | inhibition [6] 1.06% | RAM network inhibition [7] 0.92%

Cc1cc(=O)[nH]c(SCC(=O)NCCOc2ccccc2)n1
inactive: growth inhibition [1] -2.17% | growth inhibition [2] -1.72% | viability increase [3] -0.09% | viability [4] 102% | viability [5] 98.8% | inhibition [6] 1.02% | RAM network inhibition [7] 1.13%
